Measurements: ChEMBL document CHEMBL1134949, “New irreversible adenosine A(1) antagonists based on FSCPX” (Bioorg Med Chem Lett, 2002)
Values joined by “and” are separate entries in the source; they are usually repeats but may differ in a detail not shown here. Equal values may be shown once.

Legend:
[1] = molecular target: T1, Adenosine receptor A1 (Homo sapiens) (UniProt P30542); experiment: Percentage loss of [3H]-DPCPX binding to Adenosine A1 receptor in the presence of Xanthine derivative at 5 nM from DDT1 MF2 cells; type: cell-based
T1 sequence (whole entry): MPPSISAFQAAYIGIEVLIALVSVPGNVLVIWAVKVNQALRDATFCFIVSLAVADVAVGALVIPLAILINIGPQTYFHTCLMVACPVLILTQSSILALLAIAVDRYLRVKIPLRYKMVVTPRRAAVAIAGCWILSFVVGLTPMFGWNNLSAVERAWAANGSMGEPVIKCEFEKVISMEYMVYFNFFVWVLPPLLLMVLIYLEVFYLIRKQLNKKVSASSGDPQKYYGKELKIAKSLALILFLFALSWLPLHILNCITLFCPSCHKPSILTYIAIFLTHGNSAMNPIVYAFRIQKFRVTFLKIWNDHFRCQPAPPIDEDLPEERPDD
Summary of the method: (§1)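 DDT1 MF-2 cells preincubated with or without antagonist (5 or 100 nM) for 30 min at 30 °C, then 10 cell wash cycles to remove unbound ligand. Membranes then prepared and assayed for [3H]DPCPX Bmax and KD. Receptor loss is the reduction in Bmax versus control. Mean ± SE, n = 3-6.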

[2] = molecular target: T1, Adenosine receptor A1 (Homo sapiens); experiment: Percentage loss of [3H]DPCPX binding to Adenosine A1 receptor in the presence of Xanthine derivative at 100 nM from DDT1 MF2 cells; type: cell-based; summary of the method: as §1
[3] = Inhibitory concentration against [3H]DPCPX binding to Adenosine A1 receptor from DDT1 MF2 cells
[4] = Equilibrium dissociation constant for [3H]DPCPX binding to Adenosine A1 receptor from DDT1 MF2 cell membranes

Compound | Loss [1] [%] | Loss [2] [%] | IC50 [3] [pM] | Kd [4]
CCCn1c(=O)c2nc(C3CCCC3)[nH]c2n(CCCCC(=O)c2ccc(S(=O)(=O)F)cc2)c1=O | 51 | 73 | – | –
CCCn1c(=O)c2nc(C3CCCCC3)[nH]c2n(CCCCC(=O)c2ccc(S(=O)(=O)F)cc2)c1=O | 56 | 78 | – | –
CCCn1c(=O)c2nc(C3CC4CCC3C4)[nH]c2n(CCCCC(=O)c2ccc(S(=O)(=O)F)cc2)c1=O (stereo not drawn) | 50 | 81 | – | –
CCCn1c(=O)c2nc(C3CCCC3)[nH]c2n(CCCNC(=O)c2ccc(S(=O)(=O)F)cc2)c1=O | – | – | 21000 | 360 pM and 310 pM
